Compound activity as filed in PubChem BioAssay.
MT stabilizer – microtubule stabilizers in HeLa cells; HeLa tubulin immunostaining HCS, 24 h; share of cells brighter than vehicle mean+2SD; % tubulin-high responders, % at 10 µM; 200,000 compounds, 0.83% hits;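 active = plate Z-score above 3 for both tubulin-high and condensed-nucleus cell shares, with cell loss under 80%, at 10 µM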;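 note: anti alpha tubulin signal scored within the nucleus-defined area of each cell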
b-catenin transl – alters nuclear translocation of beta-catenin in HeLa cells; 190,000 compounds, 0.3% hits; nuclear translocation activity, % at 5 µM; immunofluorescence imaging;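 active = nuclear translocation activity above 50% at 5 µM, with a well cell count of 50 or more; inconclusive = wells under 50 cells across six images, flagged as toxic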;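 note: per-cell ratio of nuclear to cytoplasmic median beta-catenin stain intensity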
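Read-out: Nuclear/cytoplasmic beta-catenin signal ratio, % activation | Assay system: Human HeLa cell line | Times: 24 h compound exposure at 37°C, 5% CO2 | Signal: Fluorescence imaging of beta-catenin antibody stain plus DAPI | Dosing: 5 µM primary, 0.02–20 µM confirmation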
Cl transport mod – modulates chloride dependent transport by human KCC2; KCC2 cells, thallium flux FluoZin-2 fluorescence; B-score of Tl+ flux slope (higher = more flux/activation; lower = inhibition) at 10 µM; 190,000 compounds, 2.2% hits;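 active = thallium flux slope and its plate-corrected score both differing from the plate sample mean at a set confidence after two filtering rounds, in either direction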;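 note: slope of fluorescence scaled to starting intensity during 10 to 20 s after thallium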
DTT redox prof – compounds producing H2O2 with reducing agent – biochemical, NIH compound library profiling, artefact control for MLSCN library redox annotation, primary screen; DTT-dependent redox cycling H2O2, phenol red/HRP absorbance; 100% = 100 µM peroxide control, 0% = buffer; activation, % at 10 µM; 200,000 compounds, 0.03% hits; AID 878;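 active = activation of at least 50% relative to the plate's high and low controls in the primary single-dose screen; inactive = activation below 50%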;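 note: compound incubated with DTT at 0.8 mM final as the reducing agent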
ROMK primary – human ROMK K+ channel modulation, primary screen | AID 1918 | 130,000 compounds, 2% hits | B-score at 10 µM | Tet-inducible ROMK, thallium flux fluorescence; actives lie on both sides;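 active = signal ratio slope over the read window, or its plate-corrected B-score, at least 3 SD from the plate mean, either direction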;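 note: B-score of the F/F0 ratio slope over 7 to 12 s after thallium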
Target sequence (P48048 whole entry, looked up): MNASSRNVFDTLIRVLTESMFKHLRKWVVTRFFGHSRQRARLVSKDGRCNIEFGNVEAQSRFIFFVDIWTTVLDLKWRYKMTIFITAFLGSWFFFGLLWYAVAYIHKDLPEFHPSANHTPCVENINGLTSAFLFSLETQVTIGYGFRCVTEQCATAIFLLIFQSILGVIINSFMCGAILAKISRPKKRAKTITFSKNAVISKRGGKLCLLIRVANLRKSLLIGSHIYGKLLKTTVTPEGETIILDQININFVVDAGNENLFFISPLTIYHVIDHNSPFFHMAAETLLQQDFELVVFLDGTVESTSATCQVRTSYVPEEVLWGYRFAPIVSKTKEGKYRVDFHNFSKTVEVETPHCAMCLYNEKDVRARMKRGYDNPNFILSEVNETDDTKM
KCC2 secondary – KCC2 (human) modulation, secondary assay. normalised thallium flux (F/F0 slope) at 10 µM. 3,700 compounds, 15% hits. shares compounds with Cl transport mod. AID 1713. HEK293-KCC2, thallium flux, FluoZin2 fluorescence; hits give high values;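 active = thallium flux slope above the same plate's solvent-only control mean plus 3 SD; inconclusive = the two replicate wells disagree; inactive = no significant difference from solvent-only control wells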
KCC2 bumet counter – bumetanide-insensitive thallium flux in KCC2 cells with ouabain, counter-screen; shares compounds with Cl transport mod; HEK293-KCC2 + bumetanide/ouabain, thallium flux FluoZin2; hits give high values; normalized thallium flux at 10 µM; 3,700 compounds, 49% hits;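 active = thallium entry rate above the same plate's blocked-transporter control wells by more than 3 SD; inconclusive = the two repeat wells disagree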;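 note: raw slope of fluorescence over initial fluorescence between 10 and 20 s after thallium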
KCC2 secondary2 – confirmation of human KCC2 transport modulators; 3,700 compounds, 23% hits; shares compounds with Cl transport mod; HEK293-KCC2, thallium flux FluoZin2 fluorescence; actives lie on both sides; F/F0 rise rate, 10–20 s post-thallium; normalized thallium flux at 10 µM; AID 1715;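 active = thallium flux slope more than 3 SD above or below the plate's solvent-only control mean, mostly below; inconclusive = the two repeat wells disagreed; inactive = no significant shift from solvent-only controls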
HEK counter1 – parental HEK flux effect, counter-screen | thallium flux rate (normalised fluorescence) at 10 µM | AID 1716 | shares compounds with Cl transport mod | 3,700 compounds, 46% hits | HEK293 parental cells, thallium flux FluoZin2, ouabain; baseline-ratio fluorescence slope, 10–20 s after thallium;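 active = thallium flux rate significantly above the same plate's solvent-only control wells, beyond their mean plus 3 SD; inconclusive = the two replicate wells gave conflicting results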
KCC2 ouabain – modulates human KCC2 on retest with ouabain | shares compounds with Cl transport mod | HEK293-KCC2, thallium flux FluoZin2 fluorescence; bidirectional: low = inhibitor, high = activator | raw Tl+ flux slope (below DMSO = inhibition, above = activation) at 10 µM | 3,700 compounds, 48% hits | AID 1717;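 active = thallium flux slope beyond 3 SD from same-plate DMSO control mean in most replicates, usually higher, sometimes lower; inconclusive = repeat tests gave conflicting results; inactive = no significant difference from controls in most replicates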;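 note: slope of initial-normalized fluorescence between seconds 10 and 20 after thallium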
HEK293 Tl flux2 – parental HEK flux effect, counter-screen 2 | shares compounds with Cl transport mod | HEK293 parental, thallium flux FluoZin-2 fluorescence slope | thallium flux slope at 10 µM | 3,700 compounds, 33% hits;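 active = thallium flux slope above the same plate's solvent-control mean plus 3 SD in both duplicate wells; inconclusive = duplicate wells that disagreed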;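 note: run without ouabain in cells lacking the KCC2 cotransporter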
Large screens that a line does not name were inactive (follow-up assays come after a bar, where shown). Most compounds without a hit are left out; they make up all but 3.7% or so of the library.

CC(Oc1ccc2ccc(=O)oc2c1)C(=O)c1ccccc1 (configuration not stated)	none
CCCCCn1nnc2c(=O)oc3ccccc3c21	none (no result: Cl transport mod, ROMK primary) | KCC2 secondary inactive | KCC2 bumet counter inactive | KCC2 secondary2 0.0228 | HEK counter1 0.00529 | KCC2 ouabain 0.0105 | HEK293 Tl flux2 inconclusive
COc1ccc(Cl)cc1-n1c(C)ccc1C	none
CN(C)S(=O)(=O)c1cccc(NC(=S)Nc2cc(Cl)cc(Cl)c2)c1	none (no result: b-catenin transl)
O=[N+]([O-])c1cc(S(=O)(=O)N2CCCC2)ccc1O	none
O=C(NC(=S)N1CCN(C/C=C/c2ccccc2)CC1)c1ccco1	Cl transport mod 4.2 | KCC2 secondary inactive | KCC2 bumet counter 0.015 | KCC2 secondary2 inactive | HEK counter1 0.014 | KCC2 ouabain inconclusive | HEK293 Tl flux2 0.016
CC(=O)c1ccc(NC(=S)NC(=O)c2c(Cl)c(C)nn2C)cc1	Cl transport mod 15.5 | KCC2 secondary 0.0153 | KCC2 bumet counter 0.0664 | KCC2 secondary2 inactive | HEK counter1 0.0307 | KCC2 ouabain 0.0371 | HEK293 Tl flux2 0.0148
CN(Cc1ccccc1)S(=O)(=O)c1ccc(Cl)c(C(=O)NCc2ccc3c(c2)OCO3)c1	none
Cc1cc(Cl)c(S(=O)(=O)N2CCN(c3ccccn3)CC2)cc1OCC(=O)NC1CCCCC1	none (no result: MT stabilizer, DTT redox prof, ROMK primary)
CCN(CC)c1c([N+](=O)[O-])ncn1C	none (no result: Cl transport mod) | KCC2 secondary inactive | KCC2 bumet counter inactive | KCC2 secondary2 inactive | HEK counter1 inconclusive | KCC2 ouabain inactive | HEK293 Tl flux2 inconclusive
C=CCn1c(O)c(N=NC(=S)Nc2cccc(OC)c2)c2ccccc21	Cl transport mod 71 | KCC2 secondary 0.02 | KCC2 bumet counter 0.11 | KCC2 secondary2 inactive | HEK counter1 0.041 | KCC2 ouabain 0.052 | HEK293 Tl flux2 0.013
COCCN1C(=O)N[C@@H](CCc2ccccc2)C(C(C)=O)=C1C	Cl transport mod 6 (no result: b-catenin transl) | KCC2 secondary inactive | KCC2 bumet counter inactive | KCC2 secondary2 0.025 | HEK counter1 inactive | KCC2 ouabain inactive | HEK293 Tl flux2 inactive
CCCn1nnc2c(=O)oc3ccccc3c21	none
NC(=O)c1ccccc1NC(=O)Nc1cccc2ccccc12	Cl transport mod -4.1 | KCC2 secondary inconclusive | KCC2 bumet counter inactive | KCC2 secondary2 inactive | HEK counter1 inactive | KCC2 ouabain inactive | HEK293 Tl flux2 inactive
CCC(C)c1ccc(OCCn2ccnc2)cc1 (configuration not stated)	none
O=C(CCCNC(=O)/C(=C\c1ccc(F)cc1)NC(=O)c1ccccc1)OCc1ccccc1	none (no result: ROMK primary)
CC1(C)C2CCC1(CS(=O)(=O)N1CCC(C(=O)O)CC1)C(=O)C2 (configuration not stated)	none (no result: MT stabilizer, DTT redox prof, ROMK primary)
N#C/C(=C(O)\C=C\c1ccccc1)c1nc2ccccc2[nH]1	Cl transport mod 6.6 (no result: MT stabilizer, DTT redox prof, ROMK primary) | KCC2 secondary inactive | KCC2 bumet counter inactive | KCC2 secondary2 inconclusive | HEK counter1 inactive | KCC2 ouabain inactive | HEK293 Tl flux2 inactive
O=C(CSc1nc2cc(Cl)ccc2s1)c1cc2ccccc2o1	Cl transport mod 4.5 | KCC2 secondary 0.025 | KCC2 bumet counter 0.055 | KCC2 secondary2 inactive | HEK counter1 0.031 | KCC2 ouabain 0.048 | HEK293 Tl flux2 0.017
COc1ccc(NC(=O)CCCCCN2C(=O)CCC2=O)cc1Cl	none (no result: b-catenin transl, Cl transport mod) | KCC2 secondary inactive | KCC2 bumet counter inconclusive | KCC2 secondary2 inactive | HEK counter1 inactive | KCC2 ouabain inactive | HEK293 Tl flux2 inactive
CCOc1[nH]n(-c2ccccc2)c(=O)c1C=Nc1ccc(F)cc1F	Cl transport mod 4.1 | KCC2 secondary inactive | KCC2 bumet counter 0.01 | KCC2 secondary2 inactive | HEK counter1 0.01 | KCC2 ouabain inconclusive | HEK293 Tl flux2 inconclusive
COCCNC(=O)c1ccc(NS(C)(=O)=O)cc1	none
Cc1c(NC(N)=O)c(=O)n(-c2ccccc2)n1C	none
C/C(CC(=O)Nc1ccc(Cl)cc1Cl)=N\NC(=O)c1cnccn1	none (no result: MT stabilizer, DTT redox prof, ROMK primary)
CCOP(=O)(c1ccc(N(C)C)cc1)C(O)c1ccccc1 (configuration not stated)	none
C(=N\NC1=Nc2cccc3cccc1c23)/c1ccccc1	none (no result: ROMK primary)
O=C(CNC(=O)c1ccc2c(c1)OCCO2)N/N=C/c1cccc(Br)c1	none
COc1cccc(/C=C2\SC(=S)NC2=O)c1OS(=O)(=O)c1ccc(NC(C)=O)cc1	Cl transport mod -5.85 | KCC2 secondary inconclusive | KCC2 bumet counter inactive | KCC2 secondary2 inconclusive | HEK counter1 0.00553 | KCC2 ouabain 0.0142 | HEK293 Tl flux2 inactive
CC(=O)c1cccc(NC(=S)NCCCCc2ccccc2)c1	none (no result: ROMK primary)
CCc1nnc(NC(=O)c2ccc3ccccc3n2)s1	Cl transport mod 6.4 | KCC2 secondary inconclusive | KCC2 bumet counter 0.027 | KCC2 secondary2 inactive | HEK counter1 0.013 | KCC2 ouabain inconclusive | HEK293 Tl flux2 0.011
CC(C)c1cc(C(=O)O)c2cnn(C(C)C)c2n1	none (no result: MT stabilizer, DTT redox prof, ROMK primary)
Cc1ccc(-c2nn(Cc3ccccc3)cc2/C=C/C(=O)O)cc1C	Cl transport mod -8.1 (no result: b-catenin transl) | KCC2 secondary inactive | KCC2 bumet counter inactive | KCC2 secondary2 0.021 | HEK counter1 inactive | KCC2 ouabain 0.011 | HEK293 Tl flux2 inactive
CC1Cc2nc(SCC(=O)Nc3ccc4c(c3)OCO4)n(CCc3ccccc3)c(=O)c2S1 (configuration not stated)	Cl transport mod -3.97 (no result: ROMK primary) | KCC2 secondary inactive | KCC2 bumet counter inactive | KCC2 secondary2 inactive | HEK counter1 inconclusive | KCC2 ouabain 0.0171 | HEK293 Tl flux2 inactive
Cc1ccc(NC(=O)COC(=O)c2cc(C)nc3ccccc23)c([N+](=O)[O-])c1	none (no result: ROMK primary)
